Our source for the inhibition and IC50 values is ChEMBL document CHEMBL1125793 (J Med Chem, 1991).

Assay [1] deals with T1, Angiotensin II receptor (Rattus norvegicus) (UniProt P29089+P25095+P35351). The assay can be described thus: Inhibitory activity against Angiotensin II receptor, from rat adrenal gland at a concentration of 10 uM. It counts as tissue-based. In outline:
(§1)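 Displacement of 125I-Ang II ([…]) from rat adrenal membrane fraction, with test agent at a single 10 μM. Buffer was Tris-HCl, NaCl, 5 mM DTT and BSA; incubation 30 min at 22–25 °C in duplicate.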

Assay [2] concerns the target T2, Angiotensin II receptor (Rattus norvegicus, UniProt P29089+P25095+P35351).
T2 sequence (P29089 whole entry): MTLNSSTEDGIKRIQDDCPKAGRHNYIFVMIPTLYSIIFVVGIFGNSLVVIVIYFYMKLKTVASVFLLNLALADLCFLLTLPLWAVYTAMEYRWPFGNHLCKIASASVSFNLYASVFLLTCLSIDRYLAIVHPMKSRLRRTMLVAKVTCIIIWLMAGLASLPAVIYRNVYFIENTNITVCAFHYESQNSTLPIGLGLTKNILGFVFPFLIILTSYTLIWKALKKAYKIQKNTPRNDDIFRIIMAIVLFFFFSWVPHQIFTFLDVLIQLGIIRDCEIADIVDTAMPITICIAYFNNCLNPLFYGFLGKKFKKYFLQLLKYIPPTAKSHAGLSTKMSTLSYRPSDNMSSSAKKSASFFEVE
T2 sequence (P25095 whole entry): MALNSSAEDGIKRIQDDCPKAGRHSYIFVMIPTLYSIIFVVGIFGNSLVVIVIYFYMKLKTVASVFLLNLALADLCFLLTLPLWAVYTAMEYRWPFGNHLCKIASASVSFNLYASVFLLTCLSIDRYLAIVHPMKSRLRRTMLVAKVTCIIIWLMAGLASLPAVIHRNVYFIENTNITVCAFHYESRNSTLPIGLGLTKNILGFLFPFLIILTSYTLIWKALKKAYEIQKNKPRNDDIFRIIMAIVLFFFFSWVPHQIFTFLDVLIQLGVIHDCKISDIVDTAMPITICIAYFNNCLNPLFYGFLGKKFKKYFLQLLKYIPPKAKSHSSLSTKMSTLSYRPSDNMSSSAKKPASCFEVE
T2 sequence (P35351 whole entry): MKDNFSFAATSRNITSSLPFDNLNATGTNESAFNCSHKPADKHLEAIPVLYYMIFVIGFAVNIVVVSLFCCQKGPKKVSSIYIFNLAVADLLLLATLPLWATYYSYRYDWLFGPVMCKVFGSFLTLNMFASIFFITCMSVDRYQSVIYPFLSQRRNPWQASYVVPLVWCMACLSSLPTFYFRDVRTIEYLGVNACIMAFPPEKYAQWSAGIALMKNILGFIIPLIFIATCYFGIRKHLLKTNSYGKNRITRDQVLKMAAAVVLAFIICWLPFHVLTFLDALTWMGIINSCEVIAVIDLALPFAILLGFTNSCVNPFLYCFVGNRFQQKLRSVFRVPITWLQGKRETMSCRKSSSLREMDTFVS
Kind of assay: Binding affinity against Angiotensin II receptor, from rat adrenal gland. It counts as tissue-based.

In assay [3] the target is T2, Angiotensin II receptor. The assay can be described thus: Binding affinity for rat brain Angiotensin II receptor.
The target of assay [4] is T1, Angiotensin II receptor (Rattus norvegicus). The assay can be described thus: Inhibitory activity against angiotensin II receptor at a concentration of 10 uM in rat. In outline:
as §1

`CC(=O)N1Cc2ncn(Cc3ccccc3)c2CC1C(=O)O` (centres undefined): the inhibition in assay [1] was 4%.
For `O=C(O)[C@@H]1Cc2c(ncn2CCCc2ccccc2)CN1C(=O)C(c1ccccc1)c1ccccc1`, the half-maximal inhibitory concentration (IC50) in assay [2] stood at 700 nM; in assay [3], 400 nM.
For `O=C(O)C1Cc2c(ncn2Cc2ccccc2)CN1C(=O)C1c2ccccc2-c2ccccc21` (centres undefined), the IC50 in assay [2] worked out at 8000 nM; in assay [3], 19000 nM.
Take `O=C(O)[C@@H]1Cc2c(ncn2CCC23CC4CC(CC(C4)C2)C3)CN1C(=O)C(c1ccccc1)c1ccccc1`: the figures for the concentration for half-maximal inhibition (IC50) in assay [2] and in assay [3] were 130 nM and 170 nM, respectively.
`O=C(O)C1Cc2c(ncn2Cc2ccccc2)CN1C(=O)c1ccccc1` (centres undefined) displayed an inhibition in assay [1] of 12%.
Turning to `COc1ccc(Cn2cnc3c2C[C@@H](C(=O)O)N(C(=O)C2c4ccccc4-c4ccccc42)C3)cc1C`, the inhibition in assay [4] was found to be 27%.
Regarding `NC(=O)C1Cc2c(ncn2Cc2ccccc2)CN1C(=O)Nc1ccccc1` (centres undefined), the inhibition in assay [1] amounted to 14%.
Consider `Cc1cccc(Cn2cnc3c2C[C@@H](C(=O)O)N(C(=O)C(c2ccccc2)c2ccccc2)C3)c1`, for which the concentration for half-maximal inhibition (IC50) in assay [2] came out at 150 nM; in assay [3] it was 1600 nM.
On to `Cc1cc(Cn2cnc3c2C[C@@H](C(=O)O)N(C(=O)C(c2ccccc2)c2ccccc2)C3)ccc1N(C)C`, for which the results for the half-inhibitory concentration (IC50) in assay [2] and in assay [3] were 34 nM and 210 nM, respectively.
For `COc1ccc(Cn2cnc3c2CC(CO)N(C(=O)C(c2ccccc2)c2ccccc2)C3)cc1C` (centres undefined), the IC50 is 370 nM in assay [2] and 130 nM in assay [3].
In the case of `O=C(O)C1Cc2c(ncn2Cc2ccccc2)CN1C(=O)C(c1ccc(Cl)cc1)c1ccc(Cl)cc1` (centres undefined), the concentration for half-maximal inhibition (IC50) in assay [2] was determined as 6800 nM; in assay [3], 8200 nM.
Regarding `COc1ccc(Cn2cnc3c2C[C@@H](C(=O)O)N(C(=O)C(c2ccccc2)c2ccccc2)C3)cc1C`, the half-inhibitory concentration (IC50) in assay [2] was determined as 70 nM.
In assay [2], `COc1ccc(Cn2cnc3c2C[C@@H](C(=O)O)N(C(=O)C(c2ccccc2)c2ccccc2)C3)cc1OC` had an IC50 of 98 nM. This IC50 and that of the compound before are within 1.5-fold of each other.
`O=C(O)C1Cc2c(ncn2Cc2ccccc2)CN1C(=O)OCc1ccccc1` (stereo in doubt; 7) came in with a half-maximal inhibitory concentration (IC50) in assay [2] of 14000 nM.
On to `Cc1cc(Cn2cnc3c2CC(CO)N(C(=O)C(c2ccccc2)c2ccccc2)C3)ccc1[N+](=O)[O-]` (centres undefined), for which, in assay [2], the IC50 came out at 2000 nM. Compared with the last compound, the IC50 is about 7-fold lower.
As to `O=C(O)C1Cc2c(ncn2Cc2ccccc2)CN1C(=O)Cc1ccccc1` (stereo in doubt; 14a), the IC50 in assay [2] was 740 nM.
The same measure, in the same setting: with `CCc1cc(Cn2cnc3c2C[C@@H](C(=O)O)N(C(=O)C(c2ccccc2)c2ccccc2)C3)ccc1OC` the figure was 50 nM.
As to `COc1ccc(Cn2cnc3c2C[C@@H](C(=O)O)N(C(=O)C(c2ccc(F)cc2)c2ccc(F)cc2)C3)cc1C`, the IC50 in assay [2] was determined as 2300 nM.
With `COC(=O)C1Cc2c(ncn2Cc2ccc([N+](=O)[O-])c(C)c2)CN1C(=O)C(c1ccccc1)c1ccccc1` (centres undefined), the IC50 in assay [2] was found to be 5100 nM.
With `O=C(O)C1Cc2c(ncn2Cc2ccccc2)CN1C(=O)COc1ccccc1` (centres undefined), the IC50 in assay [2] was 4000 nM.
Consider `O=C(O)[C@@H]1Cc2c(ncn2Cc2ccc(C(F)(F)F)cc2)CN1C(=O)C(c1ccccc1)c1ccccc1`, for which the IC50 was found to be 190 nM in assay [2] and 800 nM in assay [3].
Turning to `O=C(C(c1ccccc1)C1CCCC1)N1Cc2ncn(Cc3ccccc3)c2CC1CO` (centres undefined), in assay [2], the IC50 worked out at 6700 nM.
Same read-out and setting: the figure for `COC(=O)C1Cc2c(ncn2Cc2ccccc2)CN1C(=O)C(c1ccccc1)c1ccccc1` (centres undefined) is 8800 nM.
`O=C(O)C1Cc2c(ncn2Cc2ccccc2)CN1C(=O)CCc1ccccc1` (centres undefined): in assay [2], the IC50 is 13000 nM.
Compound `COc1ccc(Cn2cnc3c2C[C@@H](C(=O)O)N(C(=O)C(c2ccccc2)c2ccccc2)C3)cc1[N+](=O)[O-]` came in with a 50% inhibitory concentration (IC50) in assay [2] of 51 nM.
Compound `O=C(O)C1Cc2c(ncn2Cc2ccccc2)CN1C(=O)CC(c1ccccc1)c1ccccc1` (centres undefined) had an IC50 in assay [2] of 1200 nM. This IC50 is about 24-fold higher than that of the compound before.
On the same count and under the same terms, with `COc1ccc(Cn2cnc3c2C[C@@H](C(=O)O)N(C(=O)Cc2ccccc2)C3)cc1C` the figure was 530 nM.
Compound `O=C(O)[C@@H]1Cc2c(ncn2C(c2ccccc2)c2ccccc2)CN1C(=O)C(c1ccccc1)c1ccccc1` displayed an IC50 in assay [2] of 110 nM.
Still for that read-out and setting: the figure for `O=C(O)C1Cc2c(ncn2Cc2ccccc2)CN1C(=O)Nc1ccccc1` (centres undefined) is 2100 nM; for `O=C(O)C1Cc2c(ncn2Cc2ccccc2)CN1C(=O)c1cccc2ccccc12` (centres undefined) it is 9800 nM.
In the case of `COc1ccc(Cn2cnc3c2C[C@@H](C(=O)O)N(C(=O)C(C)c2ccccc2)C3)cc1C` (some centres undefined), in assay [2], the concentration for half-maximal inhibition (IC50) amounted to 560 nM.
For the compound `CN(C)c1ccc(Cn2cnc3c2C[C@@H](C(=O)O)N(C(=O)C(c2ccccc2)c2ccccc2)C3)cc1`, in assay [2], the IC50 turned out to be 85 nM.
Turning to `Cc1ccc(S(=O)(=O)N2Cc3ncn(Cc4ccccc4)c3CC2C(=O)O)cc1` (centres undefined), the half-maximal inhibitory concentration (IC50) in assay [2] turned out to be 4200 nM.
In turn, `O=C(O)C1Cc2c(ncn2Cc2ccccc2)CN1C(=O)Cc1ccccc1` (stereo in doubt; 14) showed a half-inhibitory concentration (IC50) in assay [2] of 1400 nM. Against the preceding compound, the IC50 is about 3-fold lower.
In assay [1], `O=C(O)C1Cc2ncn(Cc3ccccc3)c2CN1C(=O)Nc1ccccc1` (centres undefined) had an inhibition of 24%.
For the compound `O=C(Cc1ccccc1)N1Cc2ncn(Cc3ccccc3)c2CC1CO` (centres undefined), in assay [2], the concentration for half-maximal inhibition (IC50) was 5200 nM.
`COc1ccc(Cn2cnc3c2CC(CO)N(C(=O)N(C)c2ccccc2)C3)cc1C` (centres undefined) showed an IC50 in assay [2] of 520 nM.
`Nc1ccc(C(C(=O)N2Cc3ncn(Cc4ccccc4)c3CC2C(=O)O)c2ccc(N)cc2)cc1` (centres undefined) registered an IC50 in assay [2] of 8400 nM.
`COc1ccc(C)cc1Cn1cnc2c1C[C@@H](C(=O)O)N(C(=O)C(c1ccccc1)c1ccccc1)C2` yielded an IC50 in assay [2] of 720 nM.
As to `O=C(O)C1Cc2c(ncn2Cc2ccccc2)CN1C(=O)C(c1ccccc1)c1ccccc1` (stereo in doubt; 18a), the values for the 50% inhibitory concentration (IC50) in assay [2] and in assay [3] were 440 nM and 3800 nM, respectively.
